From ChEMBL document CHEMBL3272064, “Mode of action and quantitative structure-activity correlations of tuberculostatic drugs of the isonicotinic acid hydrazide type” (J Med Chem, 1976)
Values after ≈ are worked out from the molar mass of the structure shown.

How the values were obtained:
[1] = Retardation factor, Rm of the compound in acetone-water-silica gel layer; type: physicochemical; settings: buffer
Summary of the method: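 Reversed-phase partition chromatography. The mobile phase was acetone–water; the stationary phase was a silica gel layer impregnated with a paraffin solution in n-hexane.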

[2] = system: Mycobacterium tuberculosis; test: Antibacterial activity against Mycobacterium tuberculosis H37Rv assessed as growth inhibition by two-fold serial dilution method; type: functional; settings: for MIC: Mycobacterium tuberculosis, H37Rv
[3] = Dissociation constant, pKa of the compound
[4] = Dissociation constant, pKa of the compound at 25 degC by spectrophotometric analysis; type: physicochemical
Summary of the method: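 Determined spectrophotometrically at 25 °C (±1). For the approximate value of the nitro-substituted pyridine, the Hammett acidity function (H0) was used.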

[5] = system: Mycobacterium tuberculosis; test: Antibacterial activity against Mycobacterium tuberculosis assessed as growth inhibition; type: functional
Summary of the method: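 Liquid-culture serial dilution against M. tuberculosis H37Rv, with √2 dilution steps. The test medium had 0.7% protein content. MIC (μM) was taken as the average of at least two determinations. Isoniazid served as the standard in every experiment. Activity was expressed as 1/MIC.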

[6] = system: Mycobacterium tuberculosis; test: Antibacterial activity against Mycobacterium tuberculosis using acidic culture media at pH 5.9 assessed as growth inhibition; type: functional
[7] = system: Mycobacterium tuberculosis; test: Antibacterial activity against Mycobacterium tuberculosis assessed as growth inhibition at pH 7; type: functional
[8] = system: Mycobacterium tuberculosis; test: Antibacterial activity against Mycobacterium tuberculosis assessed as growth inhibition in presence of 16 uM nicotinic acid hydrazide; type: functional
[9] = 1-octanol-phosphate buffer partition coefficient, log P of the compound at pH 7.4; type: physicochemical
[10] = system: Mycobacterium tuberculosis; test: microbe, parasite or virus in culture

SMILES	Rm [1]	log(1/MIC) [2]	pKa [3]	further results
CCc1cc(C(=O)NN)ccn1	0.862	-1.324	–	–
NNC(=O)c1ccnc(I)c1	0.931	-2.404	–	–
Nc1ccccn1 [2-AMINOPYRIDINE]	–	–	6.71	–
NNC(=O)c1ccnc([N+](=O)[O-])c1	0.577	-2.569	–	–
CC(C)Cc1cc(C(=O)NN)ccn1	1.366	-2.653	–	MIC [2]: 450 µM (≈ 87 µg/mL)
CCOc1cc(C(=O)NN)ccn1	0.954	-2.655	–	–
NNC(=O)c1ccnc(Br)c1	0.866	-2.79	–	MIC [2]: 616 µM (≈ 133 µg/mL)
CCOc1ccccn1	–	–	–	pKa [4]: 3.47
CCN(CC)c1ccccn1	–	–	–	pKa [4]: 7.32
NNC(=O)c1cccnc1 [NICOTINIC ACID HYDRAZIDE]	–	–	–	MIC [5]: 1900 µM (≈ 261 µg/mL)
CCc1ccccn1	–	–	5.97	–
O=C(O)c1ccncc1 [ISONICOTINIC ACID]	–	–	4.84	MIC [6]: 128 µM (≈ 15.8 µg/mL); MIC [7]: > 4000 µM
CC(=O)Nc1cc(C(=O)NN)ccn1	0.266	-3.332	–	–
Brc1ccccn1	–	–	0.9	–
NNC(=O)c1ccnc(Cl)c1	0.63	-2.593	–	–
NNC(=O)c1ccncc1 [ISONIAZID]	0.372	-0.041	–	MIC [5]: 1 µM (≈ 0.137 µg/mL); MIC [8]: 1900 µM; MIC [2]: 1.1 µM (≈ 0.151 µg/mL); logD [9]: -1.14; MIC [10]: 0.5 µM (≈ 0.0686 µg/mL)
CC(=O)NCc1ccccn1	–	–	–	pKa [4]: 4.23

SMILES	Rm [1]	log(1/MIC) [2]	pKa [3]	further results
CCN(CC)c1cc(C(=O)NN)ccn1	1.383	-2.856	–	–
CCCc1cc(C(=O)NN)ccn1	1.168	-1.742	–	–
CC(=O)NCc1cc(C(=O)NN)ccn1	0.34	-2.386	–	–
C=Cc1ccccn1	–	–	4.98	–
COc1ccccn1	–	–	3.06	–
CC(=O)Nc1ccccn1	–	–	4.09	–
NNC(=O)c1ccnc(N)c1	0.32	-1.161	–	–
NNC(=O)c1ccnc(F)c1	0.42	-2.415	–	MIC [2]: 260 µM (≈ 40.3 µg/mL)
NNC(=O)c1ccnc(-c2ccccc2)c1	1.643	-1.699	–	–
CCCc1ccccn1	–	–	5.97	–
C=Cc1cc(C(=O)NN)ccn1	1.02	-1.544	–	–
c1ccc(Cc2ccccn2)cc1	–	–	5.13	–
COc1cc(C(=O)NN)ccn1	0.783	-2.185	–	–
NNC(=O)c1ccnc(Cc2ccccc2)c1	1.365	-1.585	–	–
Fc1ccccn1	–	–	0.44	–
Cc1cc(C(=O)NN)ccn1	0.697	-0.716	–	–
